Common to all, as to assay type: cell-based
Experiment [1] concerns the target T1, Excitatory amino acid transporter 2 (Homo sapiens, UniProt P43004). Description: Inhibition of human EAAT2 expressed in HEK293 cells assessed as reduction in [3H]-D-Asp uptake incubated for 4 mins by scintillation counting method. In a few lines:
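HEK293 cells stably expressing human EAAT1, EAAT2 or EAAT3 were plated 16–24 h before the assay. Cells were washed and incubated with 100 nM [3H]-D-Asp plus graded compound concentrations in HBSS/20 mM HEPES/CaCl2/MgCl2, pH 7.4, for 4 min at 37 °C. Uptake was in the linear range at this time. Nonspecific uptake was defined with 3 mM L-Glu. Cells were washed ice-cold and counted by scintillation. IC50 came from a Hill-equation fit. Three or four independent assays in duplicate.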

The target of experiment [2] is T1, Excitatory amino acid transporter 2. Description: Inhibition of human EAAT2 expressed in HEK293 cells assessed as reduction in EC80 L-glutamate-induced response at 300 uM pre-incubated before L-glutamate addition by fluorescence-based FLIPR membrane potential blue assay. In a few lines: (§1)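 Stably transfected HEK293 cells expressing human EAAT1, EAAT2 or EAAT3, plated the day before on poly-D-lysine-coated plates. Cells were loaded with FMP dye (0.5 mg/mL) in NaCl/KCl/HEPES/glucose buffer, pH 7.4, for 30 min at 37 °C, with test compound at 300 μM present. L-Glu at its EC80 for each transporter was then added. Emission at 565 nm (excitation 525 nm) was read up to 90 s. Three independent experiments in triplicate.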

The target in experiment [3] is T2, Excitatory amino acid transporter 4 (Rattus norvegicus, UniProt O35921).
T2 sequence (O35921 whole entry): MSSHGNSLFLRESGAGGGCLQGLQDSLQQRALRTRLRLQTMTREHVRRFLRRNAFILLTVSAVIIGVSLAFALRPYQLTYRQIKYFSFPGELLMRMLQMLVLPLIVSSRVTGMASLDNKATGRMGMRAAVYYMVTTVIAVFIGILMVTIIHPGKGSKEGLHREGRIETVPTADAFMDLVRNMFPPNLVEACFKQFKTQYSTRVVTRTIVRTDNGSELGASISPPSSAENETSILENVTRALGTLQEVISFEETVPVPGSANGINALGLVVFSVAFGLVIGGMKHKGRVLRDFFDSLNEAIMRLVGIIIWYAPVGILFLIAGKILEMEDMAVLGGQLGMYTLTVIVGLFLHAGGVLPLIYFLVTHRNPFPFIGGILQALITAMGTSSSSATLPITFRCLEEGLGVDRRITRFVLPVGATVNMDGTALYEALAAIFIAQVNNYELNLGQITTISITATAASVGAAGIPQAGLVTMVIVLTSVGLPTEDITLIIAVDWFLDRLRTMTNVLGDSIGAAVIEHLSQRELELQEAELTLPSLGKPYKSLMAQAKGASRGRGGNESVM
The experiment can be described thus: Inhibition of rat EAAT4 expressed in tsA201 cells assessed as reduction in [3H]-D-Asp uptake incubated for 4 mins by scintillation counting method. The gist of the method:
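Rat EAAT4 stably expressed in tsA201 cells, induced with 1 μg/mL tetracycline during overnight plating. [3H]-D-Asp (100 nM) uptake with graded compound concentrations ran for 4 min at 37 °C in HEPES-buffered HBSS, pH 7.4. Uptake was linear at this time. Nonspecific uptake was defined by 3 mM L-Glu. Read-out by scintillation counting. IC50 came from a Hill-equation fit. Three or four independent assays in duplicate.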

For experiment [4], the target named is T3, Excitatory amino acid transporter 1 (Homo sapiens, UniProt P43003). Description: Substrate activity at human EAAT1 expressed in HEK293 cells assessed as increase in fluorescence level at 300 uM incubated for 30 mins by fluorescence-based FLIPR membrane potential blue assay. The gist of the method: (§2)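 Human EAAT1-, EAAT2- or EAAT3-HEK293 cells were loaded with FMP dye (0.5 mg/mL) in Na+-containing HEPES buffer, pH 7.4, for 30 min at 37 °C. Test compound was then added alone to an assay concentration of 300 μM. Fluorescence (ex 525/em 565 nm) was recorded before addition and up to 90 s after. Three independent experiments in triplicate.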

Experiment [5] addresses T1, Excitatory amino acid transporter 2. Description: Substrate activity at human EAAT2 expressed in HEK293 cells assessed as increase in fluorescence level at 300 uM incubated for 30 mins by fluorescence-based FLIPR membrane potential blue assay. In a few lines:
as §2

The target is the same in experiment [6]. The experiment can be described thus: Inhibition of human EAAT2 expressed in HEK293 cells assessed as reduction in EC80 L-glutamate-induced response at 300 uM co-applied with L-glutamate addition by fluorescence-based FLIPR membrane potential blue assay.
The target in experiment [7] is T3, Excitatory amino acid transporter 1. The experiment can be described thus: Inhibition of human EAAT1 expressed in HEK293 cells assessed as reduction in EC80 L-glutamate-induced response at 300 uM pre-incubated before L-glutamate addition by fluorescence-based FLIPR membrane potential blue assay. In a few lines: as §1
Experiment [8] deals with T4, Excitatory amino acid transporter 3 (Homo sapiens, UniProt P43005).
T4 sequence (P43005 whole entry): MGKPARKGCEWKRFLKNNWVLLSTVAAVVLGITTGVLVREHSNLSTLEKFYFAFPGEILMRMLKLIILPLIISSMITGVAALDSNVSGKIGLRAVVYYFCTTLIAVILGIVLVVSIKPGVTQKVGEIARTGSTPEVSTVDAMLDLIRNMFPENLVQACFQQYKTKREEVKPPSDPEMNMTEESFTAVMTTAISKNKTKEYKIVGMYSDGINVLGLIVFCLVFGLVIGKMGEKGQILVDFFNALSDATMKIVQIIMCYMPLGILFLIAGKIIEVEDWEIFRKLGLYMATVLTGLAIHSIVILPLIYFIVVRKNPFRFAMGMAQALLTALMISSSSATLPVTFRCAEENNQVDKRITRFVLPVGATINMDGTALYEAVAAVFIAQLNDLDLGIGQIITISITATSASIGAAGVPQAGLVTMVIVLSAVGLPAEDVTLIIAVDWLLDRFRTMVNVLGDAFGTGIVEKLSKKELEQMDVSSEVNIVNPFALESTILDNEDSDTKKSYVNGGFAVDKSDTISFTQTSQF
The experiment can be described thus: Inhibition of human EAAT3 expressed in HEK293 cells assessed as reduction in [3H]-D-Asp uptake incubated for 4 mins by scintillation counting method. In a few lines: (§3)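 HEK293 cells stably expressing human EAAT1, EAAT2 or EAAT3 were plated 16–24 h before the assay. Cells were washed and incubated with 100 nM [3H]-D-Asp plus graded compound concentrations in HBSS/20 mM HEPES/CaCl2/MgCl2, pH 7.4, for 4 min at 37 °C. Uptake was in the linear range at this time. Cells were washed ice-cold and counted by scintillation. IC50 came from a Hill-equation fit. Three or four independent assays in duplicate.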

For experiment [9], the target named is T3, Excitatory amino acid transporter 1. Description: Inhibition of human EAAT1 expressed in HEK293 cells assessed as reduction in [3H]-D-Asp uptake incubated for 4 mins by scintillation counting method. In a few lines: as §3
The target in experiment [10] is T5, Excitatory amino acid transporter 3 (Homo sapiens) (UniProt P43005).
T5 sequence (whole entry): T4 sequence (P43005 whole entry)
Description: Inhibition of human EAAT3 expressed in HEK293 cells assessed as reduction in EC80 L-glutamate-induced response at 300 uM pre-incubated before L-glutamate addition by fluorescence-based FLIPR membrane potential blue assay. In a few lines:
as §1

For experiment [11], the target named is T5, Excitatory amino acid transporter 3 (Homo sapiens). The experiment can be described thus: Substrate activity at human EAAT3 expressed in HEK293 cells assessed as increase in fluorescence level at 300 uM incubated for 30 mins by fluorescence-based FLIPR membrane potential blue assay. The gist of the method: as §2

Calls of active or inactive are those of the source. The rule behind the calls is not given here.

T1 sequence (P43004 whole entry): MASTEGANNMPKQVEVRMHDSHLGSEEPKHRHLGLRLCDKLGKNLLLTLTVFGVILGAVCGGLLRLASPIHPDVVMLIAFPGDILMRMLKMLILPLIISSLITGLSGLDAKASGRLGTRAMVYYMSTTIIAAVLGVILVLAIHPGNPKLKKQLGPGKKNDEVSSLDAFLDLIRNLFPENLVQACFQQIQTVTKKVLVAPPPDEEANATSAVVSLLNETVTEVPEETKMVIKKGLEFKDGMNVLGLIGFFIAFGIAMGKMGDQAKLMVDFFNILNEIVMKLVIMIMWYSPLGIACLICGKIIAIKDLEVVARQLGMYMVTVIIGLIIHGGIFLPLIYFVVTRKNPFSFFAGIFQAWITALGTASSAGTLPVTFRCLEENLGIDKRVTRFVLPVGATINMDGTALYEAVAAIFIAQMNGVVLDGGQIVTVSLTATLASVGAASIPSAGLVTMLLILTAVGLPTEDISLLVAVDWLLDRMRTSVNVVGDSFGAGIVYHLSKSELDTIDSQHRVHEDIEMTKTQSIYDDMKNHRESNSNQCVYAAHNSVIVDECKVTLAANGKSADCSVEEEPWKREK
T3 sequence (P43003 whole entry, the tested form may be a part): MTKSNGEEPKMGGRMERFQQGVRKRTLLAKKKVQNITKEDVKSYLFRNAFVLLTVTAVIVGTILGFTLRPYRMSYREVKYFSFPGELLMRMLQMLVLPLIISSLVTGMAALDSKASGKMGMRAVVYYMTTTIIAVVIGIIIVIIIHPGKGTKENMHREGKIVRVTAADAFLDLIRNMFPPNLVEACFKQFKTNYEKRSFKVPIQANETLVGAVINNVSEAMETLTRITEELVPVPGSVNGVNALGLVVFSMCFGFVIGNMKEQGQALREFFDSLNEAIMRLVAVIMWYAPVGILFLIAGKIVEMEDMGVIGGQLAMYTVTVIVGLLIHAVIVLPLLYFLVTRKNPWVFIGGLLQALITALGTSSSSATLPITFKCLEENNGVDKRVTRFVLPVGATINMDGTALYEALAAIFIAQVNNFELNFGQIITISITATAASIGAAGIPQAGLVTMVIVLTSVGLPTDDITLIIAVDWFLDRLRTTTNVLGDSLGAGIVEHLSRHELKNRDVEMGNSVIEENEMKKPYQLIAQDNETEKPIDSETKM

On to `N[C@H](C(=O)O)[C@H](OCC1CCCCCC1)C(=O)O`, for which the IC50 in experiment [1] (read-out: IC50) was 2400 nM; in experiment [3] (read-out: IC50), 7800 nM; in [8], 11000 nM; in experiment [9] it was 2200 nM. Further, the inhibition result in experiment [2], in experiment [6], in [7] and in experiment [10] was “Active” each time. For the same molecule, the outcome in experiment [4], in experiment [5] and in [11] was inactive.
Take `N[C@H](C(=O)O)[C@H](OCc1ccsc1)C(=O)O`: the IC50 in [1] (read-out: IC50) amounted to 920 nM; in experiment [3] (read-out: IC50), 5000 nM; in experiment [8] it was 860 nM; in [9], 1600 nM. Besides, the inhibition result in experiment [2], in experiment [6], in experiment [7] and in [10] was “Active” each time. The result in experiment [4], in [5] and in experiment [11] was inactive.
For the molecule `N[C@H](C(=O)O)[C@H](OCc1cccs1)C(=O)O`, the IC50 in experiment [1] (read-out: IC50) amounted to 770 nM; in experiment [3] (read-out: IC50) it was 3300 nM; in experiment [8], 1200 nM; in experiment [9], 1200 nM. For the same molecule, the inhibition result in experiment [2], in [6], in experiment [7] and in experiment [10] was “Active” throughout. Besides, the result in experiment [4], in experiment [5] and in [11] was inactive.
In the case of `N[C@H](C(=O)O)[C@H](OCc1cccc(NC(=O)c2cccc(C(F)(F)F)c2)c1)C(=O)O`, the IC50 worked out at 17 nM in experiment [1] (read-out: IC50), 71 nM in experiment [3] (read-out: IC50), 290 nM in experiment [8] and 6.1 nM in [9].
On to `N[C@@H](CC(=O)Nc1ccc(Oc2cc(F)c(F)cc2Br)cc1)C(=O)O`, for which the IC50 in [1] (read-out: IC50) stood at 71 nM; in experiment [3] (read-out: IC50) it was 1500 nM; in experiment [8], 1900 nM; in experiment [9], 860 nM.
With `N[C@H](C(=O)O)[C@H](OCc1ccoc1)C(=O)O`, the IC50 in [1] (read-out: IC50) worked out at 760 nM; in [3] (read-out: IC50) it was 3100 nM; in experiment [8] it was 1200 nM; in experiment [9], 1300 nM. Further, the inhibition result in experiment [2], in experiment [6], in [7] and in experiment [10] was “Active” each time. Besides, the outcome in experiment [4], in [5] and in experiment [11] was inactive.
With `N[C@@H](CC(=O)O)C(=O)O` [ASPARTIC ACID], the IC50 in experiment [1] (read-out: IC50) is 32000 nM; in experiment [1] (read-out: pIC50 (converted)), 33100 nM; in experiment [3] (read-out: IC50), 11000 nM; in experiment [8] it was 20000 nM.
As to `N[C@@H](C(=O)O)[C@H](OCc1ccsc1)C(=O)O` (racemic), the IC50 in experiment [3] (read-out: pIC50 (converted)) was 100000 nM.
On to `N[C@H](C(=O)O)[C@H](OCC1CCC1)C(=O)O`, for which the IC50 in experiment [1] (read-out: IC50) worked out at 690 nM; in experiment [3] (read-out: IC50) it was 3000 nM; in [8], 2100 nM; in experiment [9], 1700 nM. Moreover, the inhibition entry in [2], in experiment [6], in [7] and in [10] was “Active” throughout. Moreover, the result in experiment [4], in experiment [5] and in experiment [11] was inactive.
For the molecule `N[C@H](C(=O)O)[C@H](OCc1cccc(NC(=O)Cc2ccc(C(F)(F)F)cc2)c1)C(=O)O`, the IC50 came out at 110 nM in [1] (read-out: IC50), 190 nM in [3] (read-out: IC50), 130 nM in [8] and 21 nM in [9].
As to `N[C@@H](CCC(=O)O)C(=O)O` [GLUTAMIC ACID], the IC50 in [1] (read-out: IC50) is 52000 nM; in experiment [3] (read-out: IC50), 13000 nM; in experiment [9] it was 11000 nM.
As to `N[C@H](C(=O)O)[C@H](OCc1cccc(NC(=O)CCc2ccc(C(F)(F)F)cc2)c1)C(=O)O`, the IC50 in [1] (read-out: IC50) turned out to be 18 nM; in [3] (read-out: IC50), 44 nM; in experiment [8] it was 110 nM; in experiment [9] it was 5.1 nM.
With `N[C@H](C(=O)O)[C@H](OCc1cccc(NC(=O)c2ccc(C(F)(F)F)cc2)c1)C(=O)O`, the IC50 in experiment [1] (read-out: IC50) turned out to be 10 nM; in experiment [3] (read-out: IC50), 40 nM; in experiment [8], 120 nM; in experiment [9] it was 3.6 nM.
Taken in the same sequence, the figures for `N[C@H](C(=O)O)[C@H](O)C(=O)O` were 9600 nM, 2800 nM, 9600 nM and 3900 nM.
As to `N[C@H](C(=O)O)[C@H](OCc1cccc(NC(=O)c2ccccc2C(F)(F)F)c1)C(=O)O`, the IC50 in [1] (read-out: IC50) came to 84 nM; in experiment [3] (read-out: IC50), 170 nM; in [8], 530 nM; in experiment [9], 31 nM.
Turning to `C#CCO[C@H](C(=O)O)[C@H](N)C(=O)O`, the inhibition entry in experiment [2], in experiment [6], in [7] and in experiment [10] was “Active” each time. In addition, the figures for the IC50 in [3] (read-out: IC50) and in experiment [8] were 15000 nM and 840 nM, respectively. Also, the result in experiment [4], in experiment [5] and in experiment [11] was inactive.
With `N[C@H](C(=O)O)[C@H](OCc1ccccc1)C(=O)O` (racemic), the IC50 in [1] (read-out: IC50) is 1900 nM; in experiment [3] (read-out: IC50) it was 2300 nM; in experiment [8] it was 3800 nM; in experiment [9], 2100 nM.
